Measured values reported in ChEMBL document CHEMBL2424583, “Structure-activity relationship and in vitro and in vivo evaluation of the potent cytotoxic anti-microtubule agent N-(4-methoxyphenyl)-N,2,6-trimethyl-6,7-dihydro-5H-cyclopenta[d]pyrimidin-4-aminium chloride and its analogues as antitumor agents” (J Med Chem, 2013).
Calls of active or inactive are those of the source. The calls are words filed in the database; no cut-off is given here.

Assays:
[1] = Relative resistance, ratio of IC50 for M6-6 in human SKOV3 cells to IC50 for human SKOV3 cells; parameters: species or system SK-OV-3
Procedure, shortened: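 SRB antiproliferative assay on isogenic pairs: parental SK-OV-3 vs Pgp-overexpressing SK-OV-3 MDR-M6-6, and parental HeLa vs βIII-tubulin-transfected HeLa. IC50 is the mean ± SD of at least three independent experiments. Relative resistance (Rr) is the IC50 of the transduced line divided by the IC50 of the parental line.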

MDA-MB-231 [2] = assay: Antitumor activity against human MDA-MB-231 cells xenografted in athymic nude mouse assessed as net tumor log cell kill at 75 mg/kg, ip qd administered on day 14 for 5 days followed by compound readministration on day 27; type: functional; conditions: route intraperitoneal
Procedure, shortened: (§1)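 Female athymic nude mice were implanted sc with an MDA-MB-231T tumour fragment, and tumours were staged to about 125 mg. Drug was given ip in 10% DMSO in saline/Tween 80, with courses starting day 14 and repeated from day 27. There were 8 animals per treated group and 16 controls. Read-outs were body weight, deaths, median tumour mass as T/C, days to a predetermined size as T-C/C, and net log cell kill.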

Mus musculus [3] = assay: Toxicity in athymic nude mouse xenografted in human MDA-MB-231 cells assessed as mortality at 50 mg/kg, ip bid administered every other day started on day 14 followed by compound readministration every other day started on day 27; type: organism-based; parameters: dose 50 mg/kg, route intraperitoneal; conditions: in vivo; procedure, shortened: as §1
Mus musculus [4] = assay: Toxicity in athymic nude mouse xenografted in human MDA-MB-231 cells assessed as mortality at 75 mg/kg, ip qd administered every other day started on day 14 for 5 days followed by compound readministration on day 27; type: organism-based; parameters: dose 75 mg/kg, route intraperitoneal; conditions: in vivo, 120 h; procedure, shortened: as §1
Mus musculus [5] = assay: Toxicity in athymic nude mouse xenografted in human MDA-MB-231 cells assessed as mortality at 75 mg/kg, ip qd administered on day 14 for 5 days followed by compound readministration on day 27; type: organism-based; parameters: dose 75 mg/kg, route intraperitoneal; conditions: in vivo, 120 h; procedure, shortened: as §1
Mus musculus [6] = assay: Toxicity in athymic nude mouse xenografted in human MDA-MB-231 cells assessed as mortality at 50 mg/kg, ip qd administered on day 14 for 5 days followed by compound readministration on day 27; type: organism-based; parameters: dose 50 mg/kg, route intraperitoneal; conditions: in vivo, 120 h; procedure, shortened: as §1
MDA-MB-231 [7] = assay: Antitumor activity against human MDA-MB-231 cells xenografted in athymic nude mouse assessed as delay in tumor growth at 50 mg/kg, ip bid administered every other day started on day 14 followed by compound readministration every other day started on day 27 measured on day 31 relative to control; type: functional; conditions: route intraperitoneal
Procedure, shortened: (§2)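 MDA-MB-231T tumor fragments implanted sc in female athymic nude mice and staged to about 125 mg. Dosing was ip in 10% DMSO in saline/Tween 80, with courses starting day 14 and again day 27. Groups had 8 treated animals and 16 controls. Growth delay (T-C/C) is the median days for treated vs control tumors to reach a predetermined size, normalized to control, as %.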

MDA-MB-231 [8] = assay: Antitumor activity against human MDA-MB-231 cells xenografted in athymic nude mouse assessed as delay in tumor growth at 75 mg/kg, ip qd administered every other day started on day 14 for 5 days followed by compound readministration on day 27 measured on day 31 relative to control; type: functional; conditions: route intraperitoneal; procedure, shortened: as §2
MDA-MB-231 [9] = assay: Antitumor activity against human MDA-MB-231 cells xenografted in athymic nude mouse assessed as delay in tumor growth at 75 mg/kg, ip qd administered on day 14 for 5 days followed by compound readministration on day 27 measured on day 31 relative to control; type: functional; conditions: route intraperitoneal; procedure, shortened: as §1
MDA-MB-231 [10] = assay: Antitumor activity against human MDA-MB-231 cells xenografted in athymic nude mouse assessed as delay in tumor growth at 50 mg/kg, ip qd administered on day 14 for 5 days followed by compound readministration on day 27 measured on day 31 relative to control; type: functional; conditions: route intraperitoneal; procedure, shortened: as §1
MDA-MB-231 [11] = assay: Antitumor activity against human MDA-MB-231 cells xenografted in athymic nude mouse assessed as tumor growth inhibition at 75 mg/kg, ip qd administered every other day started on day 14 for 5 days followed by compound readministration on day 27 measured on day 31 relative to control; type: functional; conditions: route intraperitoneal; procedure, shortened: as §1
MDA-MB-231 [12] = assay: Antitumor activity against human MDA-MB-231 cells xenografted in athymic nude mouse assessed as tumor growth inhibition at 75 mg/kg, ip qd administered on day 14 for 5 days followed by compound readministration on day 27 measured on day 31 relative to control; type: functional; conditions: route intraperitoneal; procedure, shortened: as §1
Mus musculus [13] = assay: Toxicity in athymic nude mouse xenografted in human MDA-MB-231 cells assessed as body weight loss at 50 mg/kg, ip bid administered every other day started on day 14 followed by compound readministration every other day started on day 27 (reference value: 6.7%); type: organism-based; parameters: dose 50 mg/kg, route intraperitoneal; conditions: in vivo
Mus musculus [14] = assay: Toxicity in athymic nude mouse xenografted in human MDA-MB-231 cells assessed as body weight loss at 75 mg/kg, ip qd administered every other day started on day 14 for 5 days followed by compound readministration on day 27 (reference value: 6.7%); type: organism-based; parameters: dose 75 mg/kg, route intraperitoneal; conditions: in vivo, 120 h
Mus musculus [15] = assay: Toxicity in athymic nude mouse xenografted in human MDA-MB-231 cells assessed as body weight loss at 75 mg/kg, ip qd administered on day 14 for 5 days followed by compound readministration on day 27 (reference value: 6.7%); type: organism-based; parameters: dose 75 mg/kg, route intraperitoneal; conditions: in vivo, 120 h
MDA-MB-231 [16] = assay: Antitumor activity against human MDA-MB-231 cells xenografted in athymic nude mouse assessed as tumor free state at 75 mg/kg, ip qd administered on day 14 for 5 days followed by compound readministration on day 27 measured on day 41; type: functional, organism-based; parameters: dose 75 mg/kg
Procedure, shortened: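 Female athymic nude mice carried sc MDA-MB-231T tumor fragments staged to about 125 mg. Compound was given ip as a solution in 10% DMSO in saline/Tween 80, with courses beginning day 14 and repeated from day 27. Groups had 8 animals, with 16 vehicle controls. Animals were scored as tumor-free on day 41.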

CAKI-1 = assay: Cytotoxicity against human CAKI-1 cells assessed as growth inhibition after 48 hrs by SRB assay; type: functional; conditions: CAKI-1, 48 h
HeLa = assay: Antiproliferative activity against human HeLa cells after 48 hrs by SRB assay; type: functional, cell-based
Procedure, shortened: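 Isogenic pairs: parental SK-OV-3 alongside its Pgp-overexpressing subline MDR-M6-6, and parental HeLa alongside βIII-tubulin-transfected HeLa. Antiproliferative IC50 measured by sulforhodamine B assay, averaged from at least three independent experiments ± SD. Relative resistance is the transduced-line IC50 divided by the parental-line IC50.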

MDA-MB-435 = assay: Cytotoxicity against human MDA-MB-435 cells assessed as growth inhibition after 48 hrs by SRB assay; type: functional, cell-based; conditions: MDA-MB-435, 48 h

Row | SMILES | Ratio IC50 [1] | LCK (MDA-MB-231 [2]) | Activity (Mus musculus [3]) | Activity (Mus musculus [4]) | Activity (Mus musculus [5]) | Activity (Mus musculus [6]) | Activity (MDA-MB-231 [7]) [%] | Activity (MDA-MB-231 [8]) [%] | Activity (MDA-MB-231 [9]) [%] | Activity (MDA-MB-231 [10]) [%] | T/C (MDA-MB-231 [11]) [%] | T/C (MDA-MB-231 [12]) [%] | %max (Mus musculus [13]) [%] | %max (Mus musculus [14]) [%] | %max (Mus musculus [15]) [%] | Activity (MDA-MB-231 [16]) | GI50 (CAKI-1) [nM] | IC50 (HeLa) [nM] | IC50 (MDA-MB-435) [nM]
1 | COc1ccc(N(C)c2nc(C)nc3c2CC(C)C3)cc1.Cl (racemic) | 1.2 | – | – | – | – | – | – | – | – | – | – | – | – | – | – | – | – | – | –
2 | COc1ccc(N(C)c2nc(C)nc3c2CCC3)cc1.Cl | – | -1.1 | Non-toxic | Non-toxic | Non-toxic | Non-toxic | 32 | 44 | 40 | 27 | 19 | 17 | 7.8 | 9 | 7.9 | Active | < 10 | 9.3 | 7
